ChEMBL document CHEMBL2157978, “Design, synthesis, and biological evaluation of nonsteroidal cycloalkane[d]isoxazole-containing androgen receptor modulators” (J Med Chem, 2012)
Residue numbers refer to the chain shown, from its start. Several values for one entry are separate records, joined by “and”; a condition that tells them apart may be missing. Identical values can stand only once. Activity calls are given as the source filed them.

molecular target: T1, Androgen receptor (Homo sapiens) (UniProt P10275); assay: Agonist activity at wild type human androgen receptor expressed in COS-1 cells co-transfected with pSG5 assessed as effect on testosterone induced luciferase activity at 10 uM after 18 hrs relative untreated control; type: functional, cell-based
T1 sequence (whole entry): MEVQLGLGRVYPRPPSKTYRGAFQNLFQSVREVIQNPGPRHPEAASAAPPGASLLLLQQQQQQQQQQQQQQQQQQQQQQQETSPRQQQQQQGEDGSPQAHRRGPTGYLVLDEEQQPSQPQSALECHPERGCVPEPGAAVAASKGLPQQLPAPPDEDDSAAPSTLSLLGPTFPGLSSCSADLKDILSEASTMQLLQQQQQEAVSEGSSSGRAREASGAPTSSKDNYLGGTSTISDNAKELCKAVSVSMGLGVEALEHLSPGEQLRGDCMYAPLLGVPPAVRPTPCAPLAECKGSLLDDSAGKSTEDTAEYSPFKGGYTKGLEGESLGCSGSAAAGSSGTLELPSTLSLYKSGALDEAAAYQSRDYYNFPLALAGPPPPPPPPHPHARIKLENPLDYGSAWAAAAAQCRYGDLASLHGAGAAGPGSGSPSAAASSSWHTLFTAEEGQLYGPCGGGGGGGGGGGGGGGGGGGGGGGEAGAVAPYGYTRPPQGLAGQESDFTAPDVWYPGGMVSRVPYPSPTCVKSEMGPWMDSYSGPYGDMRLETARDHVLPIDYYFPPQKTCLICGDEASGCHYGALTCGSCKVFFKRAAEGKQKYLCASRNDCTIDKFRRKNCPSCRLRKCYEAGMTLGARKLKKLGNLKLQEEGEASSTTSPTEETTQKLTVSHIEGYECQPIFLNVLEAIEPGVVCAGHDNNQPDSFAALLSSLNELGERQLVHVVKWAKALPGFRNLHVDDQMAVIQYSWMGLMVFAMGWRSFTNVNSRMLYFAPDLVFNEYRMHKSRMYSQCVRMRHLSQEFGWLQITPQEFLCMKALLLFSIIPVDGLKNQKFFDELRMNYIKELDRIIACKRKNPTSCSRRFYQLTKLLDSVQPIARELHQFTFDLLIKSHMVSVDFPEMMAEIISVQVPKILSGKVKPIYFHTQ

Structure (SMILES) | Activity
O=[N+]([O-])c1ccc(C2=NOC3CCCCC23)cc1C(F)(F)F (racemic) | inactive
N#Cc1ccc(C2=NOC3CCCCC23)cc1C(F)(F)F (racemic) | inactive
N#Cc1ccc(C2=NO[C@H]3CCC[C@@H]23)cc1C(F)(F)F | inactive
Fc1ccc(C2=NOC3CCCCCC23)c(C(F)(F)F)c1 (stereo not given) | inactive
O=[N+]([O-])c1ccc(C2=NO[C@@H]3CCC[C@H]23)cc1C(F)(F)F | inactive
N#Cc1ccc(C2=NOC3CCCCCC23)cc1C(F)(F)F (racemic) | inactive
Fc1ccc(C2=NOC3CCCCCC23)cc1C(F)(F)F (racemic) | inactive
Fc1ccc(C2=NOC3CCCCC23)cc1C(F)(F)F (racemic) | inactive
O=[N+]([O-])c1ccc(C2=NO[C@H]3CCC[C@@H]23)cc1C(F)(F)F | inactive

test system: Androgen receptor (Homo sapiens), P10275 [T878A]; assay: Antagonist activity at human Androgen receptor T877A mutant expressed in COS-1 cells co-transfected with pSG5 assessed as reduction in testosterone induced luciferase activity at 10 uM after 18 hrs relative untreated control; type: functional, cell-based
Sequence (P10275 whole entry T878A): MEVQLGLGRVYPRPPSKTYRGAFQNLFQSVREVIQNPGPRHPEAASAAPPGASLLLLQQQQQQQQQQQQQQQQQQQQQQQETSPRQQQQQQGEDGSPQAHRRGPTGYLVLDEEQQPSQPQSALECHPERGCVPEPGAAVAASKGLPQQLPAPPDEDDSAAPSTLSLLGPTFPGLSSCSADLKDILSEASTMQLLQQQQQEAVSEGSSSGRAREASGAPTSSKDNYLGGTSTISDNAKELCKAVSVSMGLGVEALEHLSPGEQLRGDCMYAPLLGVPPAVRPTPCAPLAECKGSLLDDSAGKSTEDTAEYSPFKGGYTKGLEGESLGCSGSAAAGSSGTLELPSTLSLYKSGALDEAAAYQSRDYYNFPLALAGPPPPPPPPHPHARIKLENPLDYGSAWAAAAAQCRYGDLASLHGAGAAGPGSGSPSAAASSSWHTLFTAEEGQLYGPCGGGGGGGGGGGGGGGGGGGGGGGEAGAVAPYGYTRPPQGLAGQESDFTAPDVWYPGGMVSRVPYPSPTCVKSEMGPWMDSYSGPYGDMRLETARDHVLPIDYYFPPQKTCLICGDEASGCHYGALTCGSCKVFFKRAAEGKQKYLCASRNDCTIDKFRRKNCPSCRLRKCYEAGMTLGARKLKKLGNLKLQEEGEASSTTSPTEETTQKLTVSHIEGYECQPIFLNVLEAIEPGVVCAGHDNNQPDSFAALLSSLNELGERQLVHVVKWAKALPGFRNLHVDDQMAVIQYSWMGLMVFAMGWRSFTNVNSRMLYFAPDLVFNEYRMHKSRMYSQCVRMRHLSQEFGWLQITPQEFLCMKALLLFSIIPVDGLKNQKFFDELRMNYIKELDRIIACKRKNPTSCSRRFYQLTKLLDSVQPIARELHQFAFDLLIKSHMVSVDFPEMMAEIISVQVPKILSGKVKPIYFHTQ
Outline: (§1)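 COS-1 cells were grown in DMEM with dextran-charcoal-treated FBS (2.5% during transfection). They were transfected for 24 h with pSG5-hART877A or pSG5-hARW741L, plus the pProbasin(−285/+32)-Luc reporter and a pCMVβ control.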

Structure (SMILES) | Activity
O=[N+]([O-])c1ccc(C2=NOC3CCCCC23)cc1C(F)(F)F (racemic) | Active
N#Cc1ccc(C2=NOC3CCCCC23)cc1C(F)(F)F (racemic) | Active

molecular target: Luciferin 4-monooxygenase (Photinus pyralis) (UniProt P08659); assay: Inhibition of Photinus pyralis recombinant luciferase at 10 uM incubated for 20 mins
Sequence (P08659 whole entry): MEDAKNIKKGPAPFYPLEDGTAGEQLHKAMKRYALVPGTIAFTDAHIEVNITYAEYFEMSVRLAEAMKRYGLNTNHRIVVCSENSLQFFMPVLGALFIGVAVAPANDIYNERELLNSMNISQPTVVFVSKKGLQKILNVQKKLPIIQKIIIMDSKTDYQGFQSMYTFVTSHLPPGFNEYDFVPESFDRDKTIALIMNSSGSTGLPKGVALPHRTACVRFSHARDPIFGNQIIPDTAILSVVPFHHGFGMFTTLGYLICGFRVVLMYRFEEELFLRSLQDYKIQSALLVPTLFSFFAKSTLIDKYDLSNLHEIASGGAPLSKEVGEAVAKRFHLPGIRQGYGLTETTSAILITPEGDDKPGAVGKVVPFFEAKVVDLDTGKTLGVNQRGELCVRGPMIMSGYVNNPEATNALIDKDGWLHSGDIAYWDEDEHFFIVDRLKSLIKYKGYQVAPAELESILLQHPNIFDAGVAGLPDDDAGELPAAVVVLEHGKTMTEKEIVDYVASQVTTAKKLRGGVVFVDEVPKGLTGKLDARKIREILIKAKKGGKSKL
Outline: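 Purified firefly luciferase diluted to 0.1 μg/mL in 1x Reporter Lysis Buffer, with compound added from ethanol stocks (10⁻³–10⁻⁷ mol/L dilutions) in triplicate. Incubated 20 min at rt, then luciferase substrate added and luminescence read. Blank (lysis buffer) and ethanol-vehicle controls were included.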

Structure (SMILES) | inhibition
O=[N+]([O-])c1ccc(C2=NOC3CCCCC23)cc1C(F)(F)F (racemic) | inactive
N#Cc1ccc(C2=NOC3CCCCC23)cc1C(F)(F)F (racemic) | inactive
N#Cc1ccc(C2=NO[C@H]3CCC[C@@H]23)cc1C(F)(F)F | inactive
Fc1ccc(C2=NOC3CCCCCC23)c(C(F)(F)F)c1 (stereo not given) | inactive
O=[N+]([O-])c1ccc(C2=NO[C@@H]3CCC[C@H]23)cc1C(F)(F)F | inactive
N#Cc1ccc(C2=NOC3CCCCCC23)cc1C(F)(F)F (racemic) | inactive
Fc1ccc(C2=NOC3CCCCCC23)cc1C(F)(F)F (racemic) | inactive
Fc1ccc(C2=NOC3CCCCC23)cc1C(F)(F)F (racemic) | inactive
O=[N+]([O-])c1ccc(C2=NO[C@H]3CCC[C@@H]23)cc1C(F)(F)F | inactive

molecular target: T1, Androgen receptor (Homo sapiens); assay: Agonist activity at wild type human androgen receptor expressed in COS-1 cells co-transfected with pSG5 assessed as effect on testosterone induced luciferase activity at 1 nM to 10 uM after 18 hrs relative untreated control; type: functional, cell-based
Outline: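 COS-1 cells were seeded in DMEM with 10% dextran-charcoal-treated FBS. After switching to 2.5% FBS, they were transfected for 24 h with pSG5-hAR, the pProbasin(−285/+32)-Luc reporter and a pCMVβ internal control. […] Luciferase was normalized to β-galactosidase and protein.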

Structure (SMILES) | Activity
O=[N+]([O-])c1ccc(C2=NOC3CCCCC23)cc1C(F)(F)F (racemic) | inactive
N#Cc1ccc(C2=NOC3CCCCC23)cc1C(F)(F)F (racemic) | inactive

molecular target: T1, Androgen receptor (Homo sapiens); assay: Potency index, ratio of RBA of hydroxyflutamide to RBA of compound for human androgen receptor

Structure (SMILES) | Ratio
N#Cc1ccc(C2=NOC3CCCCC23)cc1C(F)(F)F (racemic) | 8

molecular target: T1, Androgen receptor (Homo sapiens); assay: Potency index, ratio of RBA of (R)-bicalutamide to RBA of compound for human androgen receptor

Structure (SMILES) | Ratio
N#Cc1ccc(C2=NOC3CCCCC23)cc1C(F)(F)F (racemic) | 4

molecular target: T2, Androgen receptor (Homo sapiens, UniProt P10275); assay: Displacement of [3H]R1881 from wild type human androgen receptor expressed in COS-1 cells co-transfected with pSG5 after 2 hrs by scintillation assay
T2 sequence (P10275 whole entry): T1 sequence (whole entry)

Structure (SMILES) | IC50
O=[N+]([O-])c1ccc(C2=NOC3CCCCC23)cc1C(F)(F)F (racemic) | 120 nM
N#Cc1ccc(C2=NOC3CCCCC23)cc1C(F)(F)F (racemic) | 27.5 nM
N#Cc1ccc(C2=NO[C@H]3CCC[C@@H]23)cc1C(F)(F)F | 617 nM
Fc1ccc(C2=NOC3CCCCCC23)c(C(F)(F)F)c1 (stereo not given) | 661 nM and 813 nM
O=[N+]([O-])c1ccc(C2=NO[C@@H]3CCC[C@H]23)cc1C(F)(F)F | 302 nM
N#Cc1ccc(C2=NOC3CCCCCC23)cc1C(F)(F)F (racemic) | 43.7 nM
Fc1ccc(C2=NOC3CCCCCC23)cc1C(F)(F)F (racemic) | 11000 nM
Fc1ccc(C2=NOC3CCCCC23)cc1C(F)(F)F (racemic) | 1100 nM
O=[N+]([O-])c1ccc(C2=NO[C@H]3CCC[C@@H]23)cc1C(F)(F)F | 2510 nM

test system: T3, Androgen receptor (Homo sapiens), P10275 [W742L]; assay: Antagonist activity at human Androgen receptor W741L mutant expressed in COS-1 cells co-transfected with pSG5 assessed as reduction in testosterone induced luciferase activity at 10 uM after 18 hrs relative untreated control; type: functional, cell-based; outline: as §1
T3 sequence (whole entry): T1 sequence (whole entry) with W742L

Structure (SMILES) | Activity
O=[N+]([O-])c1ccc(C2=NOC3CCCCC23)cc1C(F)(F)F (racemic) | Active
N#Cc1ccc(C2=NOC3CCCCC23)cc1C(F)(F)F (racemic) | Active
